Data from ChEMBL document CHEMBL1140109, “Discovery of inhibitors of Escherichia coli methionine aminopeptidase with the Fe(II)-form selectivity and antibacterial activity” (J Med Chem, 2008).
In brackets after ≈: the same amount, converted by molar mass. Activity calls are given as the source filed them. No cut-off for these calls is given here.

Tests used:
Escherichia coli [1] = assay: Antibacterial activity against Escherichia coli AS19; format: functional, organism-based
In short: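 AS19 culture at 0.5 McFarland, exponential phase, diluted 1000-fold in Mueller Hinton medium containing 100 mM Tris pH 7.5, exposed to increasing inhibitor concentrations […]. Growth followed by absorbance at 600 nm every 5 min for 10 h at 37°C.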

Escherichia coli [2] = assay: Antibacterial activity against Escherichia coli D22; format: functional, organism-based
In short: (§1)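 Exponential-phase culture at 0.5 McFarland diluted 1000-fold in Mueller Hinton medium with 100 mM Tris pH 7.5, mixed with inhibitor at increasing concentrations plus resazurin (110 µM final). Fluorescence (ex 530/em 590) read every 5 min for 10 h at 37°C.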

[3] = Inhibition of Escherichia coli BL21(DE3) methionine aminopeptidase in presence of Mn(II) metal ions
In short: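 E. coli MetAP apoenzyme, recombinant from BL21(DE3), at 500 nM and metallated with 20 μM MnCl2. Contained 50 mM MOPS pH 7.0 and 200 μM Met-AMC, at room temperature. IC50 was derived by non-linear fit of percent inhibition versus concentration.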

Bacillus subtilis = assay: Antibacterial activity against Bacillus subtilis; format: functional, organism-based; in short: as §1
Priestia megaterium = assay: Antibacterial activity against Bacillus megaterium; format: functional, organism-based; in short: as §1
[4] = Inhibition of Escherichia coli BL21(DE3) methionine aminopeptidase in presence of Fe(II) metal ions
In short: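 Purified BL21(DE3)-expressed E. coli MetAP apoenzyme at 500 nM, activated with 50 μM FeCl2 plus 100 μM ascorbic acid. Buffer was 50 mM MOPS pH 7.0 with 200 μM Met-AMC, at room temperature. Hydrolysis was followed by fluorescence (ex 360/em 460 nm) at serially diluted inhibitor concentrations. IC50 was obtained by non-linear curve fit of percent inhibition.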

[5] = Inhibition of Escherichia coli BL21(DE3) methionine aminopeptidase in presence of Co(II) metal ions
In short: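 Recombinant E. coli MetAP apoenzyme purified from BL21(DE3) cells, used at 500 nM and activated with 10 μM CoCl2. Buffer was 50 mM MOPS pH 7.0 with 200 μM Met-AMC substrate, at room temperature. AMC release was read by fluorescence (ex 360/em 460 nm) across serially diluted inhibitor. IC50 came from non-linear fitting of percent inhibition.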

[6] = tested on: Escherichia coli BL21(DE3); assay: Inhibition of Escherichia coli BL21(DE3) methionine aminopeptidase up to 100 uM in presence of Mn(II) metal ions
In short: (§2)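 Purified apoenzyme (500 nM) in 50 mM MOPS pH 7.0 with 200 µM Met-AMC, activated by 50 µM FeCl2 plus 100 µM ascorbic acid (Fe), 10 µM CoCl2 (Co) or 20 µM MnCl2 (Mn), with serially diluted inhibitor. AMC release read by fluorescence (ex 360/em 460) at room temperature. IC50 from non-linear fit of percent inhibition versus concentration.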

[7] = tested on: Escherichia coli BL21(DE3); assay: Inhibition of Escherichia coli BL21(DE3) methionine aminopeptidase up to 100 uM in presence of Fe(II) metal ions; in short: as §2
[8] = tested on: Escherichia coli BL21(DE3); assay: Inhibition of Escherichia coli BL21(DE3) methionine aminopeptidase up to 100 uM in presence of Co(II) metal ions; in short: as §2

Row | Compound | IC50 (Escherichia coli [1]) [µM] | MIC (Escherichia coli [1]) [µg/mL] | IC50 (Escherichia coli [2]) [µM] | MIC (Escherichia coli [2]) [µg/mL] | IC50 [3] [µM] | IC50 (Bacillus subtilis) [µM] | MIC (Bacillus subtilis) [µg/mL] | IC50 (Priestia megaterium) [µM] | MIC (Priestia megaterium) [µg/mL] | IC50 [4] [µM] | IC50 [5] [µM] | Activity [6] | Activity [7] | Activity [8]
1 | O=C(NC1CC1)c1ccsc1-c1ccc(O)c(O)c1 | 116 | 113 (≈ 410 µM) | 254 | 151 (≈ 548 µM) | > 100 | 109 | 56 (≈ 203 µM) | 54 | 79 (≈ 287 µM) | 7.8 | > 100 | – | – | –
2 | Cc1nc(C(=O)NC2CC2)c(-c2ccc(O)c(O)c2)s1 | 125 | 138 (≈ 475 µM) | 167 | 103 (≈ 355 µM) | 100 | 113 | 51 (≈ 176 µM) | 75.5 | 62 (≈ 214 µM) | 11.1 | 92.3 | – | – | –
3 | Oc1ccc(-c2sccc2CCBr)cc1O | 11.3 | 5 (≈ 16.7 µM) | 86 | 51 (≈ 170 µM) | 22.4 | 25.2 | 10 (≈ 33.4 µM) | 21.1 | 14 (≈ 46.8 µM) | 7.3 | 14 | – | – | –
4 | Cc1cc(-c2ccc(O)c(O)c2)c(C)s1 | 18.5 | 9 (≈ 40.9 µM) | 3.7 | 4 (≈ 18.2 µM) | > 100 | 16.5 | 5 (≈ 22.7 µM) | 16 | 5 (≈ 22.7 µM) | 7.4 | > 100 | – | – | –
5 | Oc1ccc(-c2cc(Cl)sc2Cl)cc1O | 6.1 | 3 (≈ 11.5 µM) | 7.3 | 2 (≈ 7.66 µM) | 48.6 | 6 | 2 (≈ 7.66 µM) | 5 | 1 (≈ 3.83 µM) | 20.2 | 62.4 | – | – | –
6 | Cc1ccc(-c2ccc(O)c(O)c2)s1 | 87.7 | 60 (≈ 291 µM) | 39.1 | 18 (≈ 87.3 µM) | 28 | 25.1 | 10 (≈ 48.5 µM) | 26 | 10 (≈ 48.5 µM) | 32.7 | 51.5 | – | – | –
7 | Cc1nc(-c2ccc(N)c(N)c2)cs1 | 117 | – | – | – | – | – | – | – | – | – | – | inactive | inactive | inactive
8 | Oc1ccc(-c2cccs2)cc1O | 32.8 | – | 4 | 3 (≈ 15.6 µM) | 15.7 | 16.1 | 7 (≈ 36.4 µM) | 21.2 | 9 (≈ 46.8 µM) | 5.1 | 23.7 | – | – | –
9 | Oc1ccc(-c2ccc(Cl)s2)cc1O | 15.5 | 7 (≈ 30.9 µM) | 7.5 | 3 (≈ 13.2 µM) | 44.8 | 7.1 | 2 (≈ 8.82 µM) | 6.3 | 2 (≈ 8.82 µM) | 12.8 | > 100 | – | – | –
10 | Oc1ccc(-c2ccsc2)cc1O | 29.9 | 15 (≈ 78 µM) | 2 | 2 (≈ 10.4 µM) | 27.5 | 15.7 | 9 (≈ 46.8 µM) | 19.2 | 10 (≈ 52 µM) | 3.8 | 40.4 | – | – | –
11 | O=C(NC1CC1)c1ccc(-c2ccc(O)c(O)c2)s1 | 110 | 78 (≈ 283 µM) | 238 | 105 (≈ 381 µM) | 34 | 211 | 122 (≈ 443 µM) | 133 | 85 (≈ 309 µM) | 23.8 | 28.5 | – | – | –
12 | Cc1sc(C)c(-c2ccc(O)c(O)c2)c1Br | 10.8 | 5 (≈ 16.7 µM) | 7.7 | 9 (≈ 30.1 µM) | 2.1 | 12.8 | 8 (≈ 26.7 µM) | 17.5 | 10 (≈ 33.4 µM) | 3.1 | 2.4 | – | – | –
13 | N#Cc1ccc(-c2ccc(O)c(O)c2)s1 | 20.1 | 11 (≈ 50.6 µM) | 44.2 | 15 (≈ 69 µM) | 30.4 | 14.6 | 13 (≈ 59.8 µM) | 15.3 | 9 (≈ 41.4 µM) | 14.8 | 36.3 | – | – | –
14 | Nc1nc(-c2ccc(O)c(O)c2)cs1 | 145 | 39 (≈ 187 µM) | 39.9 | 11 (≈ 52.8 µM) | > 100 | 28.6 | 13 (≈ 62.4 µM) | 36.9 | 26 (≈ 125 µM) | 6.6 | > 100 | – | – | –
15 | Oc1ccc(-c2nccs2)cc1O | 235 | 198 (≈ 1020 µM) | 98.7 | 66 (≈ 342 µM) | > 100 | 397 | 193 (≈ 999 µM) | 224 | 112 (≈ 580 µM) | 16.6 | > 100 | – | – | –
16 | Cc1nc(C(=O)NC(C)C)c(-c2ccc(O)c(O)c2)s1 | 116 | 121 (≈ 414 µM) | 93.8 | 73 (≈ 250 µM) | > 100 | 186 | 125 (≈ 428 µM) | 175 | 122 (≈ 417 µM) | 15.4 | > 100 | – | – | –
17 | CCc1ccsc1-c1ccc(O)c(O)c1 | 15.4 | 5 (≈ 22.7 µM) | 11.8 | 6 (≈ 27.2 µM) | – | 21.8 | 7 (≈ 31.8 µM) | 27.8 | 11 (≈ 49.9 µM) | 12.9 | 62.6 | – | – | –
18 | CCCCc1ccsc1-c1ccc(O)c(O)c1 | 12.4 | 5 (≈ 20.1 µM) | 13.5 | 5 (≈ 20.1 µM) | 48.2 | 7.8 | 3 (≈ 12.1 µM) | 7.6 | 3 (≈ 12.1 µM) | 9.2 | > 100 | – | – | –
19 | CCCc1ccsc1-c1ccc(O)c(O)c1 | 15.5 | 4 (≈ 17.1 µM) | 43 | 19 (≈ 81.1 µM) | 34.3 | 14.9 | 4 (≈ 17.1 µM) | 15.5 | 6 (≈ 25.6 µM) | 14 | 100 | – | – | –
